Data from ChEMBL document CHEMBL3808334, “Synthesis and in vitro evaluation of novel triazine analogues as anticancer agents and their interaction studies with bovine serum albumin” (Eur J Med Chem, 2016).

Experiments:
Type in all cases: functional
MDA-MB-435 [1] = assay: Growth inhibition of human MDA-MB-435 cells assessed as cell growth at 10^-5 M incubated for 48 hrs by sulforhodamine B assay; details: MDA-MB-435, 48 h, read-out: Activity
SR [2] = assay: Growth inhibition of human SR cells incubated for 48 hrs by sulforhodamine B assay
How it was run: (§1)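 Cells were plated at 5,000–40,000 per well according to doubling time and preincubated 24 h at 37 °C in 5% CO2; time-zero plates were then TCA-fixed. Five concentrations (10-fold or ½-log dilutions, DMSO stock) were incubated 48 h. Cells were TCA-fixed, stained with 0.4% SRB and read at 515 nm. GI50 was taken where [(Ti−Tz)/(C−Tz)]×100 = 50.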

[3] = Growth inhibition of human SF539 cells incubated for 48 hrs by sulforhodamine B assay; details: SF-539, 48 h; how it was run: as §1
SK-MEL-2 [4] = assay: Growth inhibition of human SK-MEL-2 cells assessed as cell growth at 10^-5 M incubated for 48 hrs by sulforhodamine B assay; details: SK-MEL-2, 48 h, read-out: Activity
ACHN = assay: Growth inhibition of human ACHN cells incubated for 48 hrs by sulforhodamine B assay
How it was run: (§2)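 Five-dose assay: five concentrations from 10-fold or ½-log serial dilutions. Cells are plated at 5,000–40,000 per well according to doubling time, grown 24 h, then exposed 48 h at 37 °C, 5% CO₂. Fixed with cold 50% TCA (final addition) for 60 min at 4 °C and stained with 0.4% SRB in 1% acetic acid. Bound dye is solubilized in 10 mM Tris base and read at 515 nm. GI₅₀ is where [(Ti−Tz)/(C−Tz)]×100 = 50, with a time-zero plate as Tz.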

[5] = Growth inhibition of human HL-60(TB) cells assessed as cell growth at 10^-6 M incubated for 48 hrs by sulforhodamine B assay; details: HL-60, 48 h, read-out: Activity
How it was run: (§3)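 Cells plated at 5,000–40,000/well according to doubling time and preincubated 24 h at 37 °C, 5% CO₂, with time-zero plates TCA-fixed. Drugs were kept as DMSO concentrates at 400× the top concentration and diluted in medium with 50 µg/ml gentamicin. Five 10-fold or ½-log dilutions were run for 48 h, followed by SRB staining and A515. Percent growth = (Ti−Tz)/(C−Tz)×100, or (Ti−Tz)/Tz×100 when Ti<Tz.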

[6] = Growth inhibition of human HCT116 cells incubated for 48 hrs by sulforhodamine B assay; details: HCT-116, 48 h
How it was run: (§4)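 Cells seeded at 5,000–40,000/well according to doubling time and preincubated 24 h at 37 °C, 5% CO2. Time-zero plates were TCA-fixed. DMSO concentrate was diluted in medium with 50 µg/ml gentamicin to give five concentrations (10-fold or ½ log steps), then exposed 48 h. Cells were TCA-fixed, stained with 0.4% SRB and read at 515 nm. Percent growth was taken against time-zero and control; GI50, TGI and LC50 derived.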

[7] = Growth inhibition of human Caki1 cells assessed as cell growth at 10^-4 M incubated for 48 hrs by sulforhodamine B assay; details: CAKI-1, 48 h, read-out: Activity; how it was run: as §4
[8] = Growth inhibition of human SNB19 cells assessed as cell growth at 10 uM incubated for 48 hrs by sulforhodamine B assay; details: SNB-19, 48 h, read-out: Activity
[9] = Growth inhibition of human OVCAR4 cells assessed as cell growth at 10^-4 M incubated for 48 hrs by sulforhodamine B assay; details: OVCAR-4, 48 h, read-out: Activity
[10] = Growth inhibition of human UO31 cells assessed as cell growth at 10^-7 M incubated for 48 hrs by sulforhodamine B assay; details: UO-31, 48 h, read-out: Activity
K562 = assay: Growth inhibition of human K562 cells assessed as cell growth at 10^-5 M incubated for 48 hrs by sulforhodamine B assay; details: K562, 48 h, read-out: Activity
[11] = Growth inhibition of human HCT15 cells assessed as cell growth at 10^-8 M incubated for 48 hrs by sulforhodamine B assay; details: HCT-15, 48 h, read-out: Activity; how it was run: as §4
A498 = assay: Growth inhibition of human A498 cells assessed as cell growth at 10^-4 M incubated for 48 hrs by sulforhodamine B assay; details: A498, 48 h, read-out: Activity; how it was run: as §2
[12] = Growth inhibition of human COLO205 cells assessed as cell growth at 10^-6 M incubated for 48 hrs by sulforhodamine B assay; details: COLO 205, 48 h, read-out: Activity; how it was run: as §4
[13] = Growth inhibition of human HL-60(TB) cells assessed as cell growth at 10^-8 M incubated for 48 hrs by sulforhodamine B assay; details: HL-60, 48 h, read-out: Activity; how it was run: as §3
MDA-MB-435 [14] = assay: Growth inhibition of human MDA-MB-435 cells assessed as cell growth at 10^-4 M incubated for 48 hrs by sulforhodamine B assay; details: MDA-MB-435, 48 h, read-out: Activity
SR [15] = assay: Growth inhibition of human SR cells assessed as cell growth at 10^-5 M incubated for 48 hrs by sulforhodamine B assay; details: read-out: Activity
786-0 = assay: Growth inhibition of human 786-0 cells assessed as cell growth at 10 uM incubated for 48 hrs by sulforhodamine B assay; details: 786-0, 48 h, read-out: Activity
How it was run: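 One-dose screen at 10 µM final. Cells are plated at 5,000–40,000 per well according to doubling time and preincubated 24 h at 37 °C, 5% CO₂. Compound (DMSO stock diluted in medium with 50 µg/ml gentamicin) is then added for 48 h. Growth percent is read by sulforhodamine B staining, absorbance at 515 nm.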

[16] = Growth inhibition of human SW620 cells assessed as cell growth at 10^-7 M incubated for 48 hrs by sulforhodamine B assay; details: SW-620, 48 h, read-out: Activity
SK-MEL-2 [17] = assay: Growth inhibition of human SK-MEL-2 cells assessed as cell growth at 10 uM incubated for 48 hrs by sulforhodamine B assay; details: SK-MEL-2, 48 h, read-out: Activity
[18] = Growth inhibition of human UACC62 cells assessed as cell growth at 10^-5 M incubated for 48 hrs by sulforhodamine B assay; details: UACC-62, 48 h, read-out: Activity
KM12 = assay: Growth inhibition of human KM12 cells assessed as cell growth at 10 uM incubated for 48 hrs by sulforhodamine B assay; details: KM12, 48 h, read-out: Activity
[19] = Growth inhibition of human HOP62 cells assessed as cell growth at 10^-6 M incubated for 48 hrs by sulforhodamine B assay; details: HOP-62, 48 h, read-out: Activity
[20] = read-out: LC50 (the source's name)
[21] = read-out: pLC50 (the source's name) (converted)

Structure (SMILES): c1ccc(-c2nc(Nc3ccc(-c4nc5ccccc5[nH]4)cc3)nc(N3CCOCC3)n2)cc1
- growth at 10 µM (MDA-MB-435 [1]): -90%
- GI50 (SR [2]; read-out: GI50): 0.125 µM
- CC50 (SR [2]; [20]): > 100 µM
- TGI (SR [2]; read-out: TGI): 0.555 µM
- GI50 (SR [2]; read-out: pGI50 (converted)): 0.126 µM
- CC50 (SR [2]; [21]): > 100 µM
- TGI (SR [2]; read-out: pTGI (converted)): 0.55 µM
- GI50 ([3]; read-out: GI50): 1.42 µM
- CC50 [3, 20]: 6.09 µM
- TGI ([3]; read-out: TGI): 2.94 µM
- GI50 ([3]; read-out: pGI50 (converted)): 1.41 µM
- CC50 [3, 21]: 6.03 µM
- TGI ([3]; read-out: pTGI (converted)): 2.95 µM
- growth at 10 µM (SK-MEL-2 [4]): -85%
- GI50 (ACHN; read-out: GI50): 1.25 µM
- CC50 (ACHN; [20]): 6.04 µM
- TGI (ACHN; read-out: TGI): 2.74 µM
- GI50 (ACHN; read-out: pGI50 (converted)): 1.26 µM
- CC50 (ACHN; [21]): 6.03 µM
- TGI (ACHN; read-out: pTGI (converted)): 2.75 µM
- growth at 1 µM [5]: -7%
- GI50 ([6]; read-out: GI50): 0.394 µM
- CC50 [6, 20]: 7.18 µM
- TGI ([6]; read-out: TGI): 1.62 µM
- GI50 ([6]; read-out: pGI50 (converted)): 0.398 µM
- CC50 [6, 21]: 7.24 µM
- TGI ([6]; read-out: pTGI (converted)): 1.62 µM
- growth at 100 µM [7]: -100%
- growth at 10 µM [8]: -18.6%
- growth at 100 µM [9]: -98%
- growth at 0.1 µM [10]: 82%
- growth at 10 µM (K562): -54%
- growth at 0.01 µM [11]: 96%
- growth at 100 µM (A498): -100%
- growth at 1 µM [12]: 72%
- growth at 0.01 µM [13]: 73%
- growth at 100 µM (MDA-MB-435 [14]): -86%
- growth at 10 µM (SR [15]): -26%
- growth at 10 µM (786-0): -88.9%
- growth at 0.1 µM [16]: 92%
- growth at 10 µM (SK-MEL-2 [17]): -52.7%
- growth at 10 µM [18]: -71%
- growth at 10 µM (KM12): -76.6%
- growth at 1 µM [19]: 89%

Structure (SMILES): Fc1ccc(-c2nc(Nc3ccc(-c4nc5ccccc5[nH]4)cc3)nc(N3CCOCC3)n2)cc1
- growth at 10 µM (MDA-MB-435 [1]): -62%
- GI50 (SR [2]; read-out: GI50): 0.539 µM
- CC50 (SR [2]; [20]): > 100 µM
- GI50 (SR [2]; read-out: pGI50 (converted)): 0.537 µM
- CC50 (SR [2]; [21]): > 100 µM
- GI50 ([3]; read-out: GI50): 1.63 µM
- CC50 [3, 20]: 8.47 µM
- TGI ([3]; read-out: TGI): 3.72 µM
- GI50 ([3]; read-out: pGI50 (converted)): 1.62 µM
- CC50 [3, 21]: 8.51 µM
- TGI ([3]; read-out: pTGI (converted)): 3.72 µM
- growth at 10 µM (SK-MEL-2 [4]): -35%
- GI50 (ACHN; read-out: GI50): 2.55 µM
- CC50 (ACHN; [20]): > 100 µM
- TGI (ACHN; read-out: TGI): > 100 µM
- GI50 (ACHN; read-out: pGI50 (converted)): 2.57 µM
- CC50 (ACHN; [21]): > 100 µM
- TGI (ACHN; read-out: pTGI (converted)): > 100 µM
- growth at 1 µM [5]: 81%
- GI50 ([6]; read-out: GI50): 1.9 µM
- CC50 [6, 20]: 6.56 µM
- TGI ([6]; read-out: TGI): 3.53 µM
- GI50 ([6]; read-out: pGI50 (converted)): 1.91 µM
- CC50 [6, 21]: 6.61 µM
- TGI ([6]; read-out: pTGI (converted)): 3.55 µM
- growth at 100 µM [7]: -29%
- growth at 10 µM [8]: 17.5%
- growth at 100 µM [9]: -23%
- growth at 0.1 µM [10]: 89%
- growth at 10 µM (K562): -31%
- growth at 0.01 µM [11]: 97%
- growth at 100 µM (A498): -96%
- growth at 1 µM [12]: 92%
- growth at 0.01 µM [13]: 92%
- growth at 100 µM (MDA-MB-435 [14]): -42%
- growth at 10 µM (SR [15]): -15%
- growth at 10 µM (786-0): -60%
- growth at 0.1 µM [16]: 100%
- growth at 10 µM (SK-MEL-2 [17]): -19.2%
- growth at 10 µM [18]: -70%
- growth at 10 µM (KM12): 12.4%
- growth at 1 µM [19]: 90%
